{"source": "ChEMBL document CHEMBL2203194", "about": "“Phenolic compounds from Caesalpinia sappan heartwood and their anti-inflammatory activity” (J Nat Prod, 2012)", "key": {"RAW264.7 [1]": {"tested_on": "RAW264.7", "assay": "Antiinflammatory activity in mouse RAW264.7 cells assessed as inhibition of LPS-induced nitric oxide generation incubated for 24 hrs", "format": "functional, cell-based", "settings": "RAW264.7, 24 h", "outline": "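Nitrite in supernatant reacted with Griess reagent (sulfanilamide/phosphoric acid plus naphthylethylenediamine), A540 read, calibrated against NaNO2 standard. IC50 versus vehicle control, mean ± SD of three experiments; celastrol positive control.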"}, "[2]": {"assay": "Antioxidant activity assessed as nitric oxide free radical scavenging activity by UV-visible spectroscopy", "format": "functional", "outline": "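Compounds in DMSO, made up with MeOH, mixed with 10 mM sodium nitroprusside in PBS; room temperature 150 min. Scavenging % = (control − sample)/control × 100, MeOH blank as control; ascorbic acid standard. IC50, mean ± SD of three experiments.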"}, "RAW264.7 [3]": {"tested_on": "RAW264.7", "assay": "Cytotoxicity against mouse RAW264.7 cells at 50 uM incubated for 24 hrs in presence of LPS by MTT assay", "format": "cell-based", "settings": "raw264.7, 24 h", "outline": "(§1)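 RAW264.7 viability by MTT colorimetric assay after 24 h with compounds at 50 μM, with or without LPS (1 μg/mL).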"}, "RAW264.7 [4]": {"tested_on": "RAW264.7", "assay": "Cytotoxicity against mouse RAW264.7 cells at 50 uM incubated for 24 hrs in absence of LPS by MTT assay", "format": "cell-based", "settings": "raw264.7, 24 h", "outline": "as §1"}, "RAW264.7 [5]": {"tested_on": "RAW264.7", "assay": "Antiinflammatory activity in mouse RAW264.7 cells assessed as inhibition of LPS-induced TNFalpha production incubated for 24 hrs by ELISA", "format": "functional, cell-based", "settings": "RAW264.7, 24 h", "outline": "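RAW264.7 cells (1 × 10^5 cells/well) stimulated with 1 μg/mL LPS for 24 h with test compounds; TNF-α in culture supernatant quantified by ELISA. IC50 relative to vehicle control; mean ± SD of three repeated experiments. Celastrol positive control.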"}, "RAW264.7 [6]": {"tested_on": "RAW264.7", "assay": "Antiinflammatory activity in mouse RAW264.7 cells assessed as reduction of LPS-induced IkappaBalpha resynthesis at 30 uM pre-treated for 30 mins before LPS challenge by immunoblot", "format": "functional, cell-based", "outline": "(§2)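 30 min pretreatment of RAW264.7 cells with compound, then LPS (1 μg/mL). Lysis in ice-cold Tris-HCl pH 7.5/NP-40 buffer with protease/phosphatase inhibitors. SDS-PAGE, PVDF transfer, skim-milk block, anti-IκB-α antibody, HRP secondary, ECL detection.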"}, "RAW264.7 [7]": {"tested_on": "RAW264.7", "assay": "Antiinflammatory activity in mouse RAW264.7 cells assessed as reduction of LPS-induced iNOS protein expression pre-treated for 30 mins before LPS challenge for 18 hrs by immunoblot", "format": "functional, cell-based", "outline": "(§3)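 Cells pretreated 30 min with compound (0−10 μM), then LPS 1 μg/mL for 18 h. Total lysates in ice-cold Tris-HCl pH 7.5/NP-40 buffer; 50 μg protein per lane by SDS-PAGE, PVDF, skim-milk block, anti-iNOS and anti-α-tubulin antibodies, HRP secondary, ECL. iNOS densitometry normalized to α-tubulin.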"}, "RAW264.7 [8]": {"tested_on": "RAW264.7", "assay": "Effect on alpha-tubulin protein expression in mouse RAW264.7 cells up to 10 uM pre-treated for 30 mins before LPS challenge for 18 hrs by immunoblot", "format": "functional, cell-based", "outline": "as §3"}, "RAW264.7 [9]": {"tested_on": "RAW264.7", "assay": "Antiinflammatory activity in mouse RAW264.7 cells assessed as reduction of LPS-induced IkappaBalpha degradation at 30 uM pre-treated for 30 mins before LPS challenge and measured after 15 mins by immunoblot", "format": "functional, cell-based", "outline": "as §2"}, "RAW264.7 [10]": {"tested_on": "RAW264.7", "assay": "Antiinflammatory activity in mouse RAW264.7 cells assessed as reduction of LPS-induced IkappaBalpha degradation at 30 uM pre-treated for 30 mins before LPS challenge and measured after 10 mins by immunoblot", "format": "functional, cell-based", "outline": "as §2"}, "RAW264.7 [11]": {"tested_on": "RAW264.7", "assay": "Antiinflammatory activity in mouse RAW264.7 cells assessed as reduction of LPS-induced IkappaBalpha degradation at 30 uM pre-treated for 30 mins before LPS challenge and measured after 5 mins by immunoblot", "format": "functional, cell-based", "outline": "as §2"}}, "note": "Activity calls are given as the source filed them. The rule behind the calls is not given here."}
{"smiles": "O=C1c2ccc(O)cc2OC[C@]1(O)Cc1ccc(O)cc1", "values": [{"measurement": "IC50", "setting": "RAW264.7 [1]", "result": "> 50", "unit": "µM"}, {"measurement": "IC50", "setting": "[2]", "result": 117, "unit": "µM"}, {"measurement": "Activity", "setting": "RAW264.7 [3]", "result": "Non-toxic"}, {"measurement": "Activity", "setting": "RAW264.7 [4]", "result": "Non-toxic"}]}
{"smiles": "O=C1C=C[C@]23CC(COC2=C1)Cc1cc(O)c(O)cc13", "values": [{"measurement": "IC50", "setting": "RAW264.7 [1]", "result": "> 50", "unit": "µM"}, {"measurement": "IC50", "setting": "[2]", "result": 157, "unit": "µM"}, {"measurement": "Activity", "setting": "RAW264.7 [3]", "result": "Non-toxic"}, {"measurement": "Activity", "setting": "RAW264.7 [4]", "result": "Non-toxic"}]}
{"smiles": "O=C1c2ccc(O)cc2OC[C@@H]1Cc1ccc(O)c(O)c1", "values": [{"measurement": "IC50", "setting": "RAW264.7 [1]", "result": 42.4, "unit": "µM"}, {"measurement": "IC50", "setting": "[2]", "result": 65.3, "unit": "µM"}, {"measurement": "Activity", "setting": "RAW264.7 [3]", "result": "Non-toxic"}, {"measurement": "Activity", "setting": "RAW264.7 [4]", "result": "Non-toxic"}]}
{"smiles": "O=C1/C(=C/c2ccc(O)cc2)COc2cc(O)ccc21", "values": [{"measurement": "IC50", "setting": "RAW264.7 [1]", "result": "> 50", "unit": "µM"}, {"measurement": "IC50", "setting": "[2]", "result": 95.5, "unit": "µM"}, {"measurement": "Activity", "setting": "RAW264.7 [3]", "result": "Non-toxic"}, {"measurement": "Activity", "setting": "RAW264.7 [4]", "result": "Non-toxic"}]}
{"smiles": "COc1cc(O)c2c(=O)c(OC)c(-c3ccc(O)c(O)c3)oc2c1", "values": [{"measurement": "IC50", "setting": "RAW264.7 [1]", "result": 3.5, "unit": "µM"}, {"measurement": "IC50", "setting": "[2]", "result": 103, "unit": "µM"}, {"measurement": "IC50", "setting": "RAW264.7 [5]", "result": 5.8, "unit": "µM"}, {"measurement": "Activity", "setting": "RAW264.7 [6]", "result": "Active"}, {"measurement": "Activity", "setting": "RAW264.7 [7]", "result": "Dose-dependent effect"}, {"measurement": "Activity", "setting": "RAW264.7 [3]", "result": "Non-toxic"}, {"measurement": "Activity", "setting": "RAW264.7 [8]", "result": "inactive"}, {"measurement": "Activity", "setting": "RAW264.7 [4]", "result": "Non-toxic"}, {"measurement": "Activity", "setting": "RAW264.7 [9]", "result": "Active"}, {"measurement": "Activity", "setting": "RAW264.7 [10]", "result": "Active"}]}
{"smiles": "COc1cc(C[C@@]2(O)COc3cc(O)ccc3C2=O)ccc1O", "note": "[CAESALPINIAPHENOL A]", "values": [{"measurement": "IC50", "setting": "RAW264.7 [1]", "result": "> 50", "unit": "µM"}, {"measurement": "IC50", "setting": "[2]", "result": 103, "unit": "µM"}, {"measurement": "Activity", "setting": "RAW264.7 [3]", "result": "Non-toxic"}, {"measurement": "Activity", "setting": "RAW264.7 [4]", "result": "Non-toxic"}]}
{"smiles": "O=C1O[C@H]([C@@H](O)CO)C(O)=C1O", "note": "[ASCORBIC ACID]", "values": [{"measurement": "IC50", "setting": "[2]", "result": 0.71, "unit": "µM"}]}
{"smiles": "O=Cc1ccc(O)cc1O[C@H](O)c1ccc(O)c(O)c1", "note": "[CAESALPINIAPHENOL D]", "values": [{"measurement": "IC50", "setting": "RAW264.7 [1]", "result": 12.2, "unit": "µM"}, {"measurement": "IC50", "setting": "[2]", "result": 113, "unit": "µM"}, {"measurement": "IC50", "setting": "RAW264.7 [5]", "result": "> 50", "unit": "µM"}, {"measurement": "Activity", "setting": "RAW264.7 [7]", "result": "Dose-dependent effect"}, {"measurement": "Activity", "setting": "RAW264.7 [3]", "result": "Non-toxic"}, {"measurement": "Activity", "setting": "RAW264.7 [8]", "result": "inactive"}, {"measurement": "Activity", "setting": "RAW264.7 [4]", "result": "Non-toxic"}]}
{"smiles": "O=C1OCC=C1C[C@@]1(O)COc2cc(O)ccc2C1=O", "note": "[CAESALPINIAPHENOL B]", "values": [{"measurement": "IC50", "setting": "RAW264.7 [1]", "result": "> 50", "unit": "µM"}, {"measurement": "IC50", "setting": "[2]", "result": 95.6, "unit": "µM"}, {"measurement": "Activity", "setting": "RAW264.7 [3]", "result": "Non-toxic"}, {"measurement": "Activity", "setting": "RAW264.7 [4]", "result": "Non-toxic"}]}
{"smiles": "CC1=C(O)C(=O)C=C2C1=CC=C1[C@@]2(C)CC[C@@]2(C)[C@@H]3C[C@](C)(C(=O)O)CC[C@]3(C)CC[C@]12C", "note": "[CELASTROL]", "values": [{"measurement": "IC50", "setting": "RAW264.7 [5]", "result": 0.8, "unit": "µM"}]}
{"smiles": "O=C1COc2cc(O)ccc2-c2cc(O)c(O)cc21", "note": "[CAESALPINIAPHENOL C]", "values": [{"measurement": "IC50", "setting": "RAW264.7 [1]", "result": "> 50", "unit": "µM"}, {"measurement": "IC50", "setting": "[2]", "result": 86.2, "unit": "µM"}, {"measurement": "Activity", "setting": "RAW264.7 [3]", "result": "Non-toxic"}, {"measurement": "Activity", "setting": "RAW264.7 [4]", "result": "Non-toxic"}]}
{"smiles": "O=C1/C(=C/c2ccc(O)c(O)c2)COc2cc(O)ccc21", "note": "[SAPPANONE A]", "values": [{"measurement": "IC50", "setting": "RAW264.7 [1]", "result": 5.7, "unit": "µM"}, {"measurement": "IC50", "setting": "[2]", "result": 96.6, "unit": "µM"}, {"measurement": "Activity", "setting": "RAW264.7 [11]", "result": "Active"}, {"measurement": "IC50", "setting": "RAW264.7 [5]", "result": 8.3, "unit": "µM"}, {"measurement": "Activity", "setting": "RAW264.7 [6]", "result": "Active"}, {"measurement": "Activity", "setting": "RAW264.7 [7]", "result": "Dose-dependent effect"}, {"measurement": "Activity", "setting": "RAW264.7 [3]", "result": "Non-toxic"}, {"measurement": "Activity", "setting": "RAW264.7 [8]", "result": "inactive"}, {"measurement": "Activity", "setting": "RAW264.7 [4]", "result": "Non-toxic"}, {"measurement": "Activity", "setting": "RAW264.7 [9]", "result": "Active"}]}
{"smiles": "COc1ccc(-c2oc3cc(O)cc(O)c3c(=O)c2O)cc1OC", "values": [{"measurement": "IC50", "setting": "RAW264.7 [1]", "result": 35, "unit": "µM"}, {"measurement": "IC50", "setting": "[2]", "result": 85.3, "unit": "µM"}, {"measurement": "Activity", "setting": "RAW264.7 [3]", "result": "Non-toxic"}, {"measurement": "Activity", "setting": "RAW264.7 [4]", "result": "Non-toxic"}]}
